Published values of several laboratories.
Each line is one published result; the experiments were not run side by side.
JAK2 JH1: Tyrosine-protein kinase JAK2, JH1 (JAK2, Homo sapiens, UniProt O60674)
JAK2: Tyrosine-protein kinase JAK2 (JAK2, Homo sapiens, UniProt O60674)

Compound	target	read-out	action	technique	concentration	measurement	result
N#CC1(c2ccccn2)CCN(Cc2cc(C(=O)O)c(=O)n3ccccc23)CC1	JAK2 JH1	cell-free assay	–	competition with immobilised ligand	1 µM	remaining binding	96%
O=c1[nH]c2ccccc2n1C1CCN(Cc2ccc(-c3[nH]c4cc5ncnc5cc4nc3-c3ccccc3)cc2)CC1	JAK2	cell-free assay	–	–	0.5 µM	remaining signal	104%
Nc1ncc(-c2nc(N3CCOCC3)nc(N3CCOCC3)n2)c(C(F)F)n1	JAK2 JH1	binding	–	competition with immobilised ligand	10 µM	remaining binding	65%
Cn1cc(-c2cc(F)cc(N3CCn4c(cc5c4CCCC5)C3=O)c2CO)cc(Nc2ccc(N3CCN(C4COC4)CC3)cn2)c1=O	JAK2	enzyme activity	inhibitor	–	0.1 µM	inhibition	8%
CC(C)(C)c1cc(C=C(C#N)C#N)cc(Br)c1O	JAK2	enzyme activity	inhibitor	–	0.5 µM	remaining activity	107%
Cn1cc(-c2cccc(N3CCc4c(sc5c4CC(C)(C)C5)C3=O)c2CO)cc(Nc2ccncn2)c1=O	JAK2	enzyme activity	inhibitor	–	1 µM	inhibition	-5%
Cn1cncc1[C@](O)(COc1ccc(C#N)cc1-c1ccc(OC(F)(F)F)cc1)c1ccc(C#N)cc1	JAK2 JH1	cell-free assay	–	competition with immobilised ligand	1 µM	remaining binding	91%
C#Cc1n[nH]c2c(-c3cn(C(C)c4ccccn4)c(=O)[nH]c3=O)cc(F)cc12 (stereo not drawn)	JAK2	enzyme activity	inhibitor	–	1 µM	inhibition	-4.2%
COc1ncccc1-c1cnn2ccc(N3CCN(C(=O)OC(C)C)CC3)nc12	JAK2	binding	–	competition with immobilised ligand	1 µM	remaining binding	89%
